Results gathered from unrelated publications.
Each line is one published result; the experiments were not run side by side.
DHODH: Dihydroorotate dehydrogenase (quinone), mitochondrial (DHODH, Homo sapiens, UniProt Q02127)
PDGFRB: Platelet-derived growth factor receptor beta (PDGFRB, Homo sapiens, UniProt P09619)
TYMS: Thymidylate synthase (TYMS, Homo sapiens, UniProt P04818)
DYRK1B: Dual specificity tyrosine-phosphorylation-regulated kinase 1B (DYRK1B, Homo sapiens, UniProt Q9Y463)
PSMB8: Proteasome subunit beta type-8 (PSMB8, Homo sapiens, UniProt P28062)
EPHA7: Ephrin type-A receptor 7 (EPHA7, Homo sapiens, UniProt Q15375)

Structure (SMILES)	target	effect on	mode	method	pH	notes	IC50 [nM]
Cc1cc(Nc2ccc(C(C)(C)C)cc2)n2ncnc2n1	DHODH	enzyme activity	inhibitor				> 100000
Cc1cnc(-c2ccc(-c3ccc(NC(=O)Nc4c(F)cc(F)cc4F)cc3F)c3c2C(=O)NC3)[nH]1	PDGFRB	enzyme activity	inhibitor				10.4
Cc1nc(Nc2ccc(C)c(Cl)c2)c2c(C)noc2n1	DHODH	enzyme activity	inhibitor	absorbance			> 50000
CCOC(=O)C1CCN(C(=O)c2ccc(N(C)Cc3cnc4nc(N)nc(N)c4n3)cc2)CC1	TYMS	enzyme activity	inhibitor				74000
Oc1ccc(Cl)cc1Nc1nc(NCC2CCCO2)c2ccccc2n1 (centres unmarked)	Lysosomal acid glucosylceramidase (GBA1, Homo sapiens, UniProt P04062, R534H)	enzyme activity	inhibitor	fluorescence	pH 5.9		1500
CCCN(C)Cc1cc(-c2[nH]c3cccc(F)c3c(=O)c2C)ccc1Cc1ccc(OC(F)(F)F)cc1	DHODH	enzyme activity	inhibitor				> 10000
CCOc1ccc2c(-c3cc(C)nc(Nc4cc(OC)cc(C(F)(F)F)c4)n3)cnn2n1	DYRK1B	enzyme activity	inhibitor				> 10000
Cc1nc(Nc2ccc(C(F)(F)F)cc2)c2c(C(F)(F)F)noc2n1	DHODH	enzyme activity	inhibitor	absorbance			18000
COc1ccc(C[C@H](NC(=O)[C@H](C)NC(=O)CN2CCOCC2)C(=O)N[C@H](C(=O)[C@@]2(C)CO2)C2CCCCC2)cc1	PSMB8	enzyme activity	inhibitor			lysate	> 10000
O=C(N=Nc1c(O)[nH]c2ccccc12)c1cccs1	TYMS	enzyme activity	inhibitor	radiometric			260000
CC[C@@H]1[C@H](F)C(=O)N[C@@H]1COc1nccc2cc(C(N)=O)c(OC)cc12	EPHA7	enzyme activity	inhibitor				> 5000
COc1ccc(S(=O)(=O)ON=C2C=C(C)C(=O)C(C)=C2)cc1	CREB-binding protein (CREBBP, Homo sapiens, UniProt Q92793)	enzyme activity	inhibitor	radiometric			> 100000
CCn1ncc2c1-c1cnc(N)c(c1)O[C@H](C)c1cc(F)ccc1-c1nn(C)nc1C2	EPHA7	enzyme activity	inhibitor	radiometric			379
N#Cc1ccc(COc2cccc(C3CCN(Cc4nc5ccc(C(=O)O)cc5n4C[C@@H]4CCO4)CC3)n2)c(F)c1	Glucagon receptor (GCGR, Homo sapiens, UniProt P47871)	cAMP	antagonist				> 20000
Cc1ncc(C(=O)N[C@@H](CC2CCC(C)CC2)C(=O)N[C@@H](CC(C)C)C(=O)N[C@H](/C=C/S(C)(=O)=O)Cc2ccc(CN)cc2)s1 (some centres unmarked)	PSMB8	enzyme activity	inhibitor			lysate	> 10000
CN1CCN(c2ccc(Nc3ncc4cc(C#N)c(=O)n(C5CCCC5)c4n3)cc2)CC1	Dual specificity tyrosine-phosphorylation-regulated kinase 1A (DYRK1A, Homo sapiens, UniProt Q13627)	enzyme activity	inhibitor				807

Structure (SMILES)	target	effect on	mode	method	pH	notes	IC50 [nM]
Cc1c(C(=O)NC(C)c2nc[nH]n2)[nH]c(Cl)c1C1(c2ccc(C(F)(F)F)nc2)CC1 (centres unmarked)	DHODH	enzyme activity	inhibitor				> 100000
CC(C)C[C@H](NC(=O)[C@H](CC(C)C)NC(=O)[C@H](Cc1ccccc1)NC(=O)CN=[N+]=[N-])C(=O)N[C@H](/C=C/S(C)(=O)=O)Cc1ccc(CN)cc1	PSMB8	enzyme activity	inhibitor			lysate	1300
O=C(CSc1ncn[nH]1)Nc1ccc(C23CC4CC(CC(C4)C2)C3)cc1	Transcriptional enhancer factor TEF-4 (TEAD2, Homo sapiens, UniProt Q15562)	enzyme activity	inhibitor				710
Cc1nc(NC2CCc3cc(Br)ccc3C2)c2c(C)noc2n1 (centres unmarked)	DHODH	enzyme activity	inhibitor	absorbance			> 100000
COC1CCC(C[C@H](NC(=O)[C@H](CC(C)C)NC(=O)c2cnc(C)s2)C(=O)N[C@H](/C=C/S(C)(=O)=O)Cc2ccc(CN)cc2)CC1 (some centres unmarked)	PSMB8	enzyme activity	inhibitor			lysate	> 10000
CS(=O)(=O)c1ccc(-c2nc3ccccn3c2Nc2ccccc2)cc1	Prostaglandin G/H synthase 2 (PTGS2, Homo sapiens, UniProt P35354)	enzyme activity	inhibitor				70
CC(C)C[C@H](NC(=O)c1ccc(-c2ccccc2)nc1)C(=O)N[C@@H](CC(C)C)C(=O)N[C@H](/C=C/S(C)(=O)=O)Cc1ccc(CN)cc1	PSMB8	enzyme activity	inhibitor			lysate	> 10000
Cc1ccc(NC(=O)c2ccc(C)c(C(F)(F)F)c2)cc1C#Cc1nn(C2CCC(O)CC2)c2ncnc(N)c12 (centres unmarked)	EPHA7	enzyme activity	inhibitor	radiometric			143
Cn1cc(C2=C(c3coc4ccccc34)C(=O)NC2=O)c2cc(Br)ccc21	DYRK1B	enzyme activity	inhibitor				590
Cc1cc(Nc2cc3ncccc3c(N[C@@H]3C[C@H]4CC[C@@H](C3)N4CCC#N)n2)n[nH]1	PDGFRB	target engagement in cells	inhibitor	BRET			> 10000
CC(C)C[C@H](NC(=O)c1cc(Cl)ccc1Cl)C(=O)N[C@@H](CC(C)C)C(=O)N[C@H](/C=C/S(C)(=O)=O)Cc1ccc(CN)cc1	PSMB8	enzyme activity	inhibitor			lysate	1830
O=C1N[C@H]2n3c(cc(Br)c3Br)C(=O)N3CCC[C@]23N1 (racemic)	Proteasome subunit beta type-8, chymotrypsin-like site (PSMB8, Homo sapiens, UniProt P28062)	enzyme activity	inhibitor				6700
COc1ccc(C[C@H](NC(=O)[C@H](C)NC(=O)CN2CCOCC2)C(=O)N[C@@H](CC2CCC(C(F)(F)F)CC2)C(=O)[C@@]2(C)CO2)cc1 (some centres unmarked)	PSMB8	enzyme activity	inhibitor			lysate	191
CC/C(=N\NC(=O)C(C)Nc1ccccc1)c1ccc(O)c(C)c1O (centres unmarked)	Ribosomal protein S6 kinase beta-1 (RPS6KB1, Homo sapiens, UniProt P23443)	enzyme activity	inhibitor				33.5
CC(C)C[C@H](NC(=O)[C@H](Cc1ccccc1)N=[N+]=[N-])C(=O)N[C@@H](CC(C)(C)F)C(=O)N[C@H](/C=C/S(C)(=O)=O)Cc1ccc(CN)cc1	PSMB8	enzyme activity	inhibitor			lysate	2340
NC(=O)C1CCN(C(=O)c2ccc(NCc3cnc4nc(N)nc(N)c4n3)cc2)CC1	TYMS	enzyme activity	inhibitor				42000
